From ChEMBL document CHEMBL3233006 (J Med Chem, 2014)
pIC50: −log10 of the molar value. Active and inactive are the calls of the source. The calls are words filed in the database; no cut-off is given here.

Assays:
[1] = molecular target: Serine/threonine-protein kinase B-raf (Homo sapiens, UniProt P15056, V600E); test: Inhibition of BRAF V600E mutant (unknown origin) after 1 to 1.5 hrs by FRET-based Z'-Lyte assay
Outline: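 Z′-Lyte FRET cascade assay in 10 μL. Incubated 1 h at room temperature, then development reagent 1 h, then stop reagent. Controls: phospho-peptide, no ATP, and 4% DMSO solution. Means of 2 independent experiments.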

[2] = molecular target: T1, Epidermal growth factor receptor (Homo sapiens, UniProt P00533); test: Inhibition of EGFR (unknown origin) after 1 to 1.5 hrs by FRET-based Z'-Lyte assay
[3] = test system: SK-MEL-28; test: cells; type: functional, cell-based; settings: Homo sapiens, SK-MEL-28, 68 h
[4] = cells; type: functional; settings: Homo sapiens, 68 h
[5] = organism: Homo sapiens; test: Inhibition of MAPK-mediated ERK phosphorylation at Thr202/Tyr204 in human SK-MEL-28-PR30 cells at 1 uM after 24 hrs by Western blotting analysis; type: cell-based
Outline: (§1)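 Time-course western blot with treatment at 1.0 μM. SK-MEL-28-PR30 or WiDr cells exposed for 2, 24 and 48 h. RIPA lysates quantified by BCA, equal protein blotted on PVDF, and probed for phospho-ERK (T202/Y204), total ERK and GAPDH.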

[6] = organism: Homo sapiens; test: Inhibition of MAPK-mediated ERK phosphorylation at Thr202/Tyr204 in human SK-MEL-28-PR30 cells at 1 uM after 48 hrs by Western blotting analysis; type: cell-based; outline: as §1
[7] = test system: HT-29; test: Antiproliferative activity against human HT-29 cells harboring BRAF V600E mutant and EGFR after 68 hrs […]; type: functional, cell-based; settings: HT-29, 68 h
[8] = test system: COLO 205; test: Antiproliferative activity against human COLO205 cells harboring BRAF V600E mutant and EGFR after 68 hrs by MTS assay; type: functional, cell-based; settings: COLO 205, 68 h
[9] = test system: HCT-116; test: Antiproliferative activity against human HCT116 cells harboring wild-type BRAF and EGFR after 68 hrs […]; type: functional, cell-based; settings: HCT-116, 68 h
[10] = test system: LoVo; test: Antiproliferative activity against human LoVo cells harboring wild-type BRAF after 68 hrs by […]; type: functional, cell-based
[11] = test system: WiDr; test: Antiproliferative activity against human WiDr cells harboring BRAF V600E mutant and EGFR after 68 hrs […]; type: functional, cell-based
[12] = molecular target: Receptor tyrosine-protein kinase erbB-2 (Homo sapiens) (UniProt P04626); test: Inhibition of ERBB2 (unknown origin) at 1 uM by KINOMEscan assay
Outline: (§2)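 KINOMEscan binding screen across a panel of 456 kinases (including 395 distinct wild-type kinases), with test compound at 1.0 μM.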

[13] = molecular target: Receptor tyrosine-protein kinase erbB-4 (Homo sapiens) (UniProt Q15303); test: Inhibition of ERBB4 (unknown origin) at 1 uM by KINOMEscan assay; outline: as §2
[14] = molecular target: Platelet-derived growth factor receptor beta (Homo sapiens) (UniProt P09619); test: Inhibition of PDGFRbeta (unknown origin) at 1 uM by KINOMEscan assay; outline: as §2
[15] = organism: Homo sapiens; test: Inhibition of MAPK-mediated ERK phosphorylation at Thr202/Tyr204 in human SK-MEL-28-PR30 cells after 2 hrs by Western blotting analysis; type: cell-based
Outline: (§3)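 1 × 10⁶ cells seeded overnight in 6-cm dishes, then treated 2 h with 3, 1 or 0.3 μM in fresh medium; 1‰ DMSO as control. RIPA lysates, protein quantified by BCA, equal loads run on PVDF blots. Blocked 1 h at room temperature, then probed for EGFR, phospho-EGFR (Tyr1068), ERK, phospho-ERK (T202/Y204) and GAPDH.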

[16] = molecular target: T1, Epidermal growth factor receptor; test: Inhibition of EGFR phosphorylation at Tyr1068 in human SK-MEL-28-PR30 cells after 2 hrs by Western blotting analysis; type: cell-based; outline: as §3
[17] = organism: Homo sapiens; test: Effect on total EGFR protein level in human SK-MEL-28-PR30 cells after 2 hrs by Western blotting analysis; type: functional, cell-based; outline: as §3
[18] = organism: Homo sapiens; test: Effect on total ERK protein level in human SK-MEL-28-PR30 cells after 2 hrs by Western blotting analysis; type: functional, cell-based; outline: as §3
[19] = test system: WiDr; test: Inhibition of MAPK-mediated ERK phosphorylation at Thr202/Tyr204 in human WiDr cells after 2 hrs by Western blotting analysis; type: cell-based; outline: as §3
[20] = test system: HT-29; test: Inhibition of MAPK-mediated ERK phosphorylation at Thr202/Tyr204 in human HT-29 cells after 2 hrs by Western blotting analysis; type: cell-based; outline: as §3
[21] = test system: A-375; test: Inhibition of MAPK-mediated ERK phosphorylation at Thr202/Tyr204 in human A375 cells after 2 hrs by Western blotting analysis; type: cell-based; outline: as §3
[22] = molecular target: T1, Epidermal growth factor receptor; test: Inhibition of EGFR phosphorylation at Tyr1068 in human WiDr cells after 2 hrs by Western blotting analysis; type: cell-based; outline: as §3
[23] = molecular target: T1, Epidermal growth factor receptor; test: Inhibition of EGFR phosphorylation at Tyr1068 in human HT-29 cells after 2 hrs by Western blotting analysis; type: cell-based; outline: as §3
[24] = molecular target: T1, Epidermal growth factor receptor; test: Inhibition of EGFR phosphorylation at Tyr1068 in human A375 cells after 2 hrs by Western blotting analysis; type: cell-based; settings: A-375; outline: as §3
[25] = test system: WiDr; test: Inhibition of MAPK-mediated ERK phosphorylation at Thr202/Tyr204 in human WiDr cells at 1 uM after 2 to 48 hrs by Western blotting analysis; type: cell-based; outline: as §1

Serine/threonine-protein kinase B-raf, sequence (P15056 2-766 V600E limits assumed): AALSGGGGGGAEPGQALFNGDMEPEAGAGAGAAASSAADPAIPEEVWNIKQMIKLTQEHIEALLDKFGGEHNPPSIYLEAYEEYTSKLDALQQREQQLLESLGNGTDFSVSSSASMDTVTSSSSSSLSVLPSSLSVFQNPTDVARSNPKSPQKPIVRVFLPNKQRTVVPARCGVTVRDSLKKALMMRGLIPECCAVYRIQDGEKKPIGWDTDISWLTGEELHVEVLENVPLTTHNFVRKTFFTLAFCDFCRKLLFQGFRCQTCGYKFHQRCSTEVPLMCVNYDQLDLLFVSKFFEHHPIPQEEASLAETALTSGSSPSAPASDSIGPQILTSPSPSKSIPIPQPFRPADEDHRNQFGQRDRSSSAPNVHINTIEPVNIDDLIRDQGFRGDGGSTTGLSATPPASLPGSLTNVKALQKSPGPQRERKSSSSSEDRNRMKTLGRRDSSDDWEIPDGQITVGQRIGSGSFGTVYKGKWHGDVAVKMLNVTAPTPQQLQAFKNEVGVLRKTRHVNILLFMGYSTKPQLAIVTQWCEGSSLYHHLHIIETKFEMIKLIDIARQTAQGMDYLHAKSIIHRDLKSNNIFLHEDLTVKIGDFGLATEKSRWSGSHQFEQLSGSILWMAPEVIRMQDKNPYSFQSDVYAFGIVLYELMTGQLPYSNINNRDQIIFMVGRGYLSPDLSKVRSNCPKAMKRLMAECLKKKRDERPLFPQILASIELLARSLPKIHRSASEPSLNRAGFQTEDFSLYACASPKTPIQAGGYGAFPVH
T1 sequence (P00533 whole entry): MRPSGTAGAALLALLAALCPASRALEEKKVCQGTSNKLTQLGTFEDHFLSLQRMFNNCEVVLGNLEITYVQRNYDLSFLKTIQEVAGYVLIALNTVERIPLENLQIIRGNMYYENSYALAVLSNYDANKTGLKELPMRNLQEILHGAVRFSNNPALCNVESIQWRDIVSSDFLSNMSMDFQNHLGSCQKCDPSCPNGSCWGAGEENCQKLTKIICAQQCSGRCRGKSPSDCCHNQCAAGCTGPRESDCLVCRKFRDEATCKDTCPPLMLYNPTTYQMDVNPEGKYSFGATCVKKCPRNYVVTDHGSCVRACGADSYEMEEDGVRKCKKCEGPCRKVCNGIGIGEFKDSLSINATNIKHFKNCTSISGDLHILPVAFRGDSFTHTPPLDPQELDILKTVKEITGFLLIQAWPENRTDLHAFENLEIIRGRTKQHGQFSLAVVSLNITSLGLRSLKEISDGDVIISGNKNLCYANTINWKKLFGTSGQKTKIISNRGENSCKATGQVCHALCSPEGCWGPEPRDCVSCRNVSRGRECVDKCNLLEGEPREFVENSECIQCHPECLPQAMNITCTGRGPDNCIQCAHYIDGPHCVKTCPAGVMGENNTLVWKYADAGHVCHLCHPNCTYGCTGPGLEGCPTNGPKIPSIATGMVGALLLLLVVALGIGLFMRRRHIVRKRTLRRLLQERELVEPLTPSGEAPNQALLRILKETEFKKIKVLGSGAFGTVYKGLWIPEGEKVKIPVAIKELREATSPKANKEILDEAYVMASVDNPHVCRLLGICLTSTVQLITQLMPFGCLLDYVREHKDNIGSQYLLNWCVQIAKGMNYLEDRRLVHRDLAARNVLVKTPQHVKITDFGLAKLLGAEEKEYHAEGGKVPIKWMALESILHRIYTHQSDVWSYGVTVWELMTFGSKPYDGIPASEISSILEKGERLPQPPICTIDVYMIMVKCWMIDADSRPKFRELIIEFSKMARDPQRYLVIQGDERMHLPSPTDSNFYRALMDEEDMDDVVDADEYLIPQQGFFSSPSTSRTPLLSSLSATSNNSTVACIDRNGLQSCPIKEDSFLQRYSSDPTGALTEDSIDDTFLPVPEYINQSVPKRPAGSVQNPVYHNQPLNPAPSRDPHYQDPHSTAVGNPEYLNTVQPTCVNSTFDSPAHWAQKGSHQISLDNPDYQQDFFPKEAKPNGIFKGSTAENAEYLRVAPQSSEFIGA
Receptor tyrosine-protein kinase erbB-2 (Homo sapiens), sequence (P04626 whole entry): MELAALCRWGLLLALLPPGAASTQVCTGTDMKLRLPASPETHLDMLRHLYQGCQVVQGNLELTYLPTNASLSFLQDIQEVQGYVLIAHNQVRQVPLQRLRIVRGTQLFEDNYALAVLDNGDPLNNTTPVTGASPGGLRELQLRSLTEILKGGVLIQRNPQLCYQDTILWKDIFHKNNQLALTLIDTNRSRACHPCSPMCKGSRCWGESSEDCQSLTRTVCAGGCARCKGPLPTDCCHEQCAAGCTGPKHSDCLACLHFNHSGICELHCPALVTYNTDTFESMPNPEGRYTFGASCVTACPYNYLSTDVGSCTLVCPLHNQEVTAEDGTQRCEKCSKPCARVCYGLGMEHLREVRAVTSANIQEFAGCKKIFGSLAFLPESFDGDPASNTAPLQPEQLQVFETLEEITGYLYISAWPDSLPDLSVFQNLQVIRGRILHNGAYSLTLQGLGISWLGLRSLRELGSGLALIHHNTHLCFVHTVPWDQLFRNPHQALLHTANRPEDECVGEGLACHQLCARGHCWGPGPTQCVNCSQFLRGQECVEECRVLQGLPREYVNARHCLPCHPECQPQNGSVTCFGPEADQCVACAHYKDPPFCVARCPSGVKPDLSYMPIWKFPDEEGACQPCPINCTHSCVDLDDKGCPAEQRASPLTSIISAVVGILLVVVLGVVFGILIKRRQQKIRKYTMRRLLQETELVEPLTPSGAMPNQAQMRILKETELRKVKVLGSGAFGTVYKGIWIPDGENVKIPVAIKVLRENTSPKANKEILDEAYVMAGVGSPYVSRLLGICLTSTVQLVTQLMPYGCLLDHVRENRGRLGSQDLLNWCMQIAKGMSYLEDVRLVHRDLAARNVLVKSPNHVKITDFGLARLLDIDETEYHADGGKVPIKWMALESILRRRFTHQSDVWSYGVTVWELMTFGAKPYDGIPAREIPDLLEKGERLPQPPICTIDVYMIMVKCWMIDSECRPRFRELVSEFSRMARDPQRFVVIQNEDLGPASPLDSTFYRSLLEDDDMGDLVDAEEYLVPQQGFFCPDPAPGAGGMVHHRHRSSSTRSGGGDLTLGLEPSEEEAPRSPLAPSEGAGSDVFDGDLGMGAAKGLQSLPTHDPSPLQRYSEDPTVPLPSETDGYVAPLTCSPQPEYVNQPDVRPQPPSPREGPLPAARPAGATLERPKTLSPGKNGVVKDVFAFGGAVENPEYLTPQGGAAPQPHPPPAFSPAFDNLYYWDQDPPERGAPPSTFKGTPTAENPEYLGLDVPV
Receptor tyrosine-protein kinase erbB-4 (Homo sapiens), sequence (Q15303 whole entry): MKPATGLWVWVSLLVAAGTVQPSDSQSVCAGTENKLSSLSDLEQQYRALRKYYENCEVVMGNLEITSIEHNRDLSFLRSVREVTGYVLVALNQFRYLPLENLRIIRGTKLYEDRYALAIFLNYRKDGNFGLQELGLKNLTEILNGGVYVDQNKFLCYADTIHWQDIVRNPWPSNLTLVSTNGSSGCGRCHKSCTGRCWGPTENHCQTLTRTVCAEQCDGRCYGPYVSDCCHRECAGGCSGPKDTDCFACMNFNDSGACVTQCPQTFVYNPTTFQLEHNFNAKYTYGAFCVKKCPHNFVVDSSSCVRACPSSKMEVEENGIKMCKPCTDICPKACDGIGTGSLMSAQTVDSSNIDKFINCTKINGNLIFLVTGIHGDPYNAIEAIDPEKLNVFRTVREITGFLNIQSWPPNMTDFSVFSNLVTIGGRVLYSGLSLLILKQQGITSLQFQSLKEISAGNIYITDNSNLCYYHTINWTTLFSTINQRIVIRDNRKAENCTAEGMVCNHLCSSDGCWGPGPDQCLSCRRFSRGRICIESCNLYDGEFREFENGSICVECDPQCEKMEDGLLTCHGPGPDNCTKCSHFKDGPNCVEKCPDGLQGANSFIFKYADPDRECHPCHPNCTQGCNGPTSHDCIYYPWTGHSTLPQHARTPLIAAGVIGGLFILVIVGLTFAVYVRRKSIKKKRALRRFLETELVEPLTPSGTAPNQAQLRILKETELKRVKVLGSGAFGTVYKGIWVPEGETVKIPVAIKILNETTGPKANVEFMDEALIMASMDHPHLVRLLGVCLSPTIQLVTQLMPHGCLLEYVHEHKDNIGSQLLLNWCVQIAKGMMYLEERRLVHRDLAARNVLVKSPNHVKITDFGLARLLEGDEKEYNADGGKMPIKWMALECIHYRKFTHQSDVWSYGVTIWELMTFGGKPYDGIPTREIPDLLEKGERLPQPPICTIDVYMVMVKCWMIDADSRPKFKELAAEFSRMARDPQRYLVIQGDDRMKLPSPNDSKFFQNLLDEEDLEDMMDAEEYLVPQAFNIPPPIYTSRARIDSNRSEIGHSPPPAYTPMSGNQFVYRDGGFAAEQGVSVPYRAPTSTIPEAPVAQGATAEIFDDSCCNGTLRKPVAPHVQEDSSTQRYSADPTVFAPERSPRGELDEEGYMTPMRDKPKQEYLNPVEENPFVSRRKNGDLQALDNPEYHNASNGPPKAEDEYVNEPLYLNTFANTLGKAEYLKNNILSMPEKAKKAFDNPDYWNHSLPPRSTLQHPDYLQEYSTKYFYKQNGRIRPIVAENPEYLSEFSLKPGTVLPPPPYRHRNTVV

Compound	pIC50 [1]	pIC50 [2]	pIC50 [3]	pIC50 [4]	further results
Cc1ccc(C(=O)Nc2ccc(CN3CCN(C)CC3)c(C(F)(F)F)c2)cc1NC(=O)c1cnccn1	6.55	5.41	< 4.70	< 4.70	–
Cc1ccc(C(=O)Nc2ccc(CN3CCN(C)CC3)c(C(F)(F)F)c2)cc1NC(=O)c1cccnc1	6.26	6.26	4.85	< 4.70	–
Cc1ccc(C(=O)Nc2ccc(CN3CCN(C)CC3)c(C(F)(F)F)c2)cc1NC(=O)c1ccncc1	6.96	< 5.00	< 4.70	< 4.70	–
Cc1ccc(C(=O)Nc2ccc(CN3CCN(C)CC3)c(C(F)(F)F)c2)cc1NC(=O)c1ccc2[nH]ccc2c1	6.66	< 5.00	5.35	5.52	–
Cc1ccc(C(=O)Nc2ccc(CN3CCN(C)CC3)c(C(F)(F)F)c2)cc1NC(=O)c1cnc(NC2CC2)nc1	6.41	7.36	5.53	5.84	–
CNc1ncc(C(=O)Nc2cc(C(=O)Nc3ccc(CN4CCN(C)CC4)c(C(F)(F)F)c3)ccc2C)cn1	6.54	6.92	< 4.70	5.56	–
CC(C)c1ccc(C(=O)Nc2ccc(CN3CCN(C)CC3)c(C(F)(F)F)c2)cc1NC(=O)c1cnc2[nH]ccc2c1	6.54	6.80	5.64	5.72	–
Cc1ccc(C(=O)Nc2ccc(CN3CCN(C)CC3)c(C(F)(F)F)c2)cc1NC(=O)c1cnc(N(C)C)nc1	6.52	5.26	5.16	5.60	–
Cc1ccc(C(=O)Nc2ccc(CN3CCN(C)CC3)c(C(F)(F)F)c2)cc1NC(=O)c1cnc(NC2CCCCC2)nc1	7.43	7.33	5.62	5.56	–
Cc1ccc(C(=O)Nc2ccc(CN3CCN(C)CC3)c(C(F)(F)F)c2)cc1NC(=O)c1cnc(NC2CCCC2)nc1	6.64	7.48	5.69	5.91	–
Cc1ccc(C(=O)Nc2ccc(CN3CCN(C)CC3)c(C(F)(F)F)c2)cc1NC(=O)c1ccc(O)nc1	< 5.00	5.88	< 4.70	< 4.70	–
Cc1ccc(C(=O)Nc2ccc(CN3CCN(C)CC3)c(C(F)(F)F)c2)cc1NC(=O)c1cncnc1	6.17	5.72	< 4.70	< 4.70	–
Cc1ccc(C(=O)Nc2ccc(CN3CCN(C)CC3)c(C(F)(F)F)c2)cc1NC(=O)c1ccccc1	6.62	< 5.00	5.16	5.30	–
Cc1ccc(C(=O)Nc2ccc(CN3CCN(C)CC3)c(C(F)(F)F)c2)cc1NC(=O)c1ccccn1	6.24	–	< 4.70	4.97	–

Stronger by pIC50 [3], values ahead:

pIC50 [1]	pIC50 [2]	pIC50 [3]	pIC50 [4]	Compound	further results
6.39	7.37	5.74	5.72	Cc1ccc(C(=O)Nc2ccc(CN3CCN(C)CC3)c(C(F)(F)F)c2)cc1NC(=O)c1cnc(N)nc1	–
6.47	7.37	5.76	6.07	Cc1ccc(C(=O)Nc2ccc(CN3CCN(C)CC3)c(C(F)(F)F)c2)cc1NC(=O)c1cnc(NC(C)C)nc1	–
6.68	8.22	5.77	6.05	Cc1ccc(C(=O)Nc2ccc(CN3CCN(C)CC3)c(C(F)(F)F)c2)cc1NC(=O)c1cnc(Nc2ccccc2)nc1	–
6.29	6.89	5.96	5.62	CCNc1ncc(C(=O)Nc2cc(C(=O)Nc3ccc(CN4CCN(C)CC4)c(C(F)(F)F)c3)ccc2C)cn1	–
7.32	6.17	5.97	5.76	CN1CCN(Cc2ccc(NC(=O)c3cccc(NC(=O)c4cnc5[nH]ccc5c4)c3)cc2C(F)(F)F)CC1	–
6.44	7.00	6.04	6.31	CCc1ccc(C(=O)Nc2ccc(CN3CCN(C)CC3)c(C(F)(F)F)c2)cc1NC(=O)c1cnc2[nH]ccc2c1	–
7.32	7.52	6.27	6.11	Cc1ccc(C(=O)Nc2ccc(CN3CCN(C)CC3)c(C(F)(F)F)c2)cc1NC(=O)c1cnc2[nH]ncc2c1	pIC50 [7]: 6.11; pIC50 [8]: 6.44; pIC50 [9]: 5.86; pIC50 [10]: 6.32; pIC50 [11]: 5.87
–	–	6.32	< 4.70	CCCS(=O)(=O)Nc1ccc(F)c(C(=O)c2c[nH]c3ncc(-c4ccc(Cl)cc4)cc23)c1F [VEMURAFENIB]	inhibition [5]: inactive; inhibition [6]: inactive
7.29	8.10	6.89	6.35	Cc1ccc(C(=O)Nc2ccc(CN3CCN(C)CC3)c(C(F)(F)F)c2)cc1NC(=O)c1cnc2[nH]ccc2c1	pIC50 [7]: 6.32; pIC50 [8]: 6.66; pIC50 [9]: 5.88; pIC50 [10]: 6.77; pIC50 [11]: 6.17; inhibition [12]: Active; inhibition [13]: Active; inhibition [14]: Active; inhibition [15]: Dose-dependent effect; inhibition [16]: Dose-dependent effect; inhibition [17]: Dose-dependent effect; inhibition [18]: Dose-dependent effect; inhibition [19]: Dose-dependent effect; inhibition [20]: Dose-dependent effect; inhibition [21]: Dose-dependent effect; inhibition [22]: Dose-dependent effect; inhibition [23]: Dose-dependent effect; inhibition [24]: Dose-dependent effect; inhibition [6]: Active; inhibition [25]: Active
